Assay [1] in a line: Displacement of [125I]hU-2 from human recombinant urotensin receptor expressed in HEK293 cells. The class given is cell-based. Summed up:
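Radioligand binding with [125I]hU-II on membranes of HEK293 cells stably expressing recombinant human UT receptor. Ki given as the mean of at least two determinations (SD <±0.3 log units).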
(In a radioligand displacement assay an active substance lowers the binding of a labelled ligand.)

Assay [2] has as its target Kappa-type opioid receptor (Homo sapiens, UniProt P41145). Description: Agonist activity at human kappa opioid receptor expressed in CHO-K1 cells by [35S]GTPgamma binding assay. It counts as functional, cell-based. Summed up: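 Human κ-opioid receptor, membranes from BacMam-transduced CHO-K1 cells. Agonism read as [35S]GTPγS binding, detected by LEADseeker SPA. EC50 reported from a single run or as the mean of two runs (SD <±0.3 log units).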

Assay [3] can be described thus: Displacement of [125I]hU-2 from rat recombinant urotensin receptor expressed in HEK293 cells. The class given is cell-based.
For a further assay, the species on record is Rattus norvegicus. Description: Selectivity ratio of Kb for urotensin receptor in Sprague-Dawley rat thoracic aorta to Ki for rat recombinant urotensin receptor. The class given is tissue-based.
A short description of assay [4]: Antagonist activity at rat urotensin receptor in Sprague-Dawley rat thoracic aorta assessed as inhibition of urotensin-mediated contraction. It counts as functional. The method in brief:
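Isolated rat aortic rings were contracted via UT, and the test agent's inhibition of that contraction was measured. The value is reported as a Kb, the mean of two determinations ± SEM.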

Bounds are passed on as bounds.

Kappa-type opioid receptor, sequence (P41145 whole entry): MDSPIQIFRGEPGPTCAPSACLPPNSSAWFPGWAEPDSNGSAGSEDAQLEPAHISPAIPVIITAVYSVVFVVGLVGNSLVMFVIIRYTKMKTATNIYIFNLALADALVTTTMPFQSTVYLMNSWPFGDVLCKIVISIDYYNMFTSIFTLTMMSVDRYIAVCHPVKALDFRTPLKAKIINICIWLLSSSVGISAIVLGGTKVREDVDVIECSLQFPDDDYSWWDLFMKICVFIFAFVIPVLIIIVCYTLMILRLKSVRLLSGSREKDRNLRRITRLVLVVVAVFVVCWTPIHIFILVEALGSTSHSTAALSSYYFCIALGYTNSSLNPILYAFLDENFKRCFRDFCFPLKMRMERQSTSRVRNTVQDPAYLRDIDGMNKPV

In the case of `CN(CC(=O)N1CCN(C(=O)c2ccc(C#N)cc2)CC1CN1CCCC1)c1ccc(Cl)c(Cl)c1` (configuration not stated), the Ki in assay [1] amounted to 1300 nM. The molecule also returned an EC50 in assay [2] of 3200 nM.

Turning to `O=C(Cn1c(=O)oc2ccc(Cl)cc21)N1CCN(S(=O)(=O)c2ccccc2)CC1CN1CCCC1` (configuration not stated), the Ki in assay [1] is 20 nM. The molecule further yielded an EC50 in assay [2] of 790 nM.

Turning to `O=C(O)c1ccc(S(=O)(=O)N2CCN(C(=O)Cn3c(=O)oc4ccc(Cl)cc43)C(CN3CCCC3)C2)cc1O` (configuration not stated), the Ki in assay [1] is 13 nM; in assay [3] it was 8 nM. The EC50 in assay [2] is 7900 nM. Also, the Ratio in the assay listed under Rattus norvegicus was determined as 1.3. The Kb in assay [4] worked out at 10 nM.

For `O=C(Cc1cccc2ccccc12)N1CCN(c2ccccc2)CC1CN1CCCC1` (configuration not stated), the Ki in assay [1] came out at 320 nM. This molecule registered a concentration giving a half-maximal response (EC50) in assay [2] of 1.6 nM.

For `O=C(Cn1c(=O)oc2ccc(Cl)cc21)N1CCN(S(=O)(=O)c2cc(C(F)(F)F)ccc2Cl)CC1CN1CCCC1` (configuration not stated), in assay [1], the Ki turned out to be 13 nM. The response in assay [2] was half-maximal at 1000 nM (EC50).

Take `N#Cc1cccc(S(=O)(=O)N2CCN(C(=O)Cn3c(=O)oc4ccc(Cl)cc43)C(CN3CCCC3)C2)c1` (configuration not stated): the Ki in assay [1] turned out to be 10 nM. Besides, the response in assay [2] was half-maximal at 630 nM (EC50).

Take `CN(CC(=O)N1CCN(S(=O)(=O)c2cccc(Cl)c2)CC1CN1CCCC1)c1ccc(Cl)c(Cl)c1` (configuration not stated): the Ki in assay [1] stood at 160 nM. This molecule also yielded an EC50 in assay [2] of 200 nM.

Take `COc1ccc(C(=O)N2CCN(C(=O)CN(C)c3ccc(Cl)c(Cl)c3)C(CN3CCCC3)C2)cc1OC` (configuration not stated): the Ki in assay [1] stood at 400 nM. In assay [2], the EC50 is > 10000 nM.

As to `CN(CC(=O)N1CCN(C(=O)c2cccc(Cl)c2)CC1CN1CCCC1)c1ccc(Cl)c(Cl)c1` (configuration not stated), the Ki in assay [1] worked out at 130 nM. Further, the EC50 in assay [2] was > 10000 nM.

For the molecule `COc1cccc(S(=O)(=O)N2CCN(C(=O)CN(C)c3ccc(Cl)c(Cl)c3)C(CN3CCCC3)C2)c1` (configuration not stated), the inhibition constant Ki in assay [1] came out at 79 nM. In addition, in assay [2], the EC50 came to 79 nM.

Consider `O=C(Cn1c(=O)oc2ccccc21)N1CCN(c2ccccc2)CC1CN1CCCC1` (configuration not stated), for which the Ki in assay [1] is 130 nM. The same molecule registered an EC50 in assay [2] of 400 nM.

As for `CN(CC(=O)N1CCN(S(=O)(=O)c2ccccc2)CC1CN1CCCC1)c1ccc(Cl)c(Cl)c1` (configuration not stated), in assay [1], the Ki amounted to 20 nM. The same molecule showed an EC50 in assay [2] of 250 nM.

For the molecule `CN(CC(=O)N1CCN(c2ccccc2)CC1CN1CCCC1)c1ccc(Cl)c(Cl)c1` (configuration not stated), the Ki in assay [1] was 250 nM. The same molecule gave an EC50 in assay [2] of 1.3 nM.

With `CN(CC(=O)N1CCN(S(C)(=O)=O)CC1CN1CCCC1)c1ccc(Cl)c(Cl)c1` (configuration not stated), in assay [1], the Ki is 100 nM. The molecule also returned an EC50 in assay [2] of 3 nM.

As for `O=C(Cc1csc2ccc(Cl)cc12)N1CCN(c2ccccc2)CC1CN1CCCC1` (configuration not stated), in assay [1], the inhibitory constant (Ki) is 63 nM. In addition, a half-maximal effect in assay [2] (EC50) was put at 2 nM.

As to `COc1ccc(S(=O)(=O)N2CCN(C(=O)Cn3c(=O)oc4ccc(Cl)cc43)C(CN3CCCC3)C2)cc1OC` (configuration not stated), the Ki in assay [1] was determined as 13 nM. Also, in assay [2], the response was half-maximal at 320 nM (EC50).

Turning to `CN(CC(=O)N1CCN(C(=O)c2ccccc2)CC1CN1CCCC1)c1ccc(Cl)c(Cl)c1` (configuration not stated), in assay [1], the Ki was determined as 200 nM. In assay [2], this molecule came in with a 50% effective concentration (EC50) of 7900 nM.

Take `COc1ccc(S(=O)(=O)N2CCN(C(=O)Cn3c(=O)oc4ccc(Cl)cc43)C(CN3CCCC3)C2)c(Br)c1OC` (configuration not stated): the Ki in assay [1] is 1.6 nM; in assay [3] it was 10 nM. The molecule also returned an EC50 in assay [2] of 1300 nM. Moreover, the Ratio in the assay listed under Rattus norvegicus turned out to be 1.4. Besides, in assay [4], the antagonist equilibrium constant (Kb) is 14.2 nM.

With `CN(CC(=O)N1CCN(S(=O)(=O)c2ccc(F)c(F)c2)CC1CN1CCCC1)c1ccc(Cl)c(Cl)c1` (configuration not stated), in assay [1], the Ki was 130 nM. In addition, the EC50 in assay [2] came to 400 nM.

For `CN(CC(=O)N1CCN(C(=O)c2ccncc2)CC1CN1CCCC1)c1ccc(Cl)c(Cl)c1` (configuration not stated), in assay [1], the Ki came to 100 nM. Besides, the EC50 in assay [2] turned out to be 630 nM.

Turning to `O=C(Cn1c(=O)oc2ccc(Cl)cc21)N1CCN(S(=O)(=O)c2cccc(C(F)(F)F)c2)CC1CN1CCCC1` (configuration not stated), the inhibition constant Ki in assay [1] worked out at 50 nM. This molecule registered an EC50 in assay [2] of 2000 nM.

For the molecule `O=C(Cn1c(=O)oc2ccc(Cl)cc21)N1CCN(S(=O)(=O)c2ccccc2Br)CC1CN1CCCC1` (configuration not stated), the Ki in assay [1] came out at 8 nM. The molecule further had an EC50 in assay [2] of 2000 nM. In assay [4], the Kb amounted to 52.8 nM.

As for `CN(CC(=O)N1CCN(c2cccc(Cl)c2)CC1CN1CCCC1)c1ccc(Cl)c(Cl)c1` (configuration not stated), the Ki in assay [1] was 63 nM. The concentration for a half-maximal effect (EC50) in assay [2] came to 4 nM.

For `CN(CC(=O)N1CCCCC1CN1CCCC1)c1ccc(Cl)c(Cl)c1` (configuration not stated), the Ki in assay [1] came out at 500 nM. Besides, in assay [2], the EC50 was found to be 3 nM.

In the case of `O=C(O)c1ccc(S(=O)(=O)N2CCN(C(=O)Cn3c(=O)oc4ccc(Cl)cc43)C(CN3CCCC3)C2)cc1` (configuration not stated), the Ki in assay [1] amounted to 25 nM; in assay [3], 32 nM. Moreover, in assay [2], the EC50 stood at 2000 nM. Moreover, in the assay filed under Rattus norvegicus, the Ratio stood at 2.6. Also, in assay [4], the Kb came out at 81.8 nM.

Take `COc1ccc(S(=O)(=O)N2CCN(C(=O)Cn3c(=O)oc4ccc(Cl)cc43)C(CN3CCCC3)C2)cc1` (configuration not stated): the inhibitory constant (Ki) in assay [1] is 25 nM. The molecule further registered an EC50 in assay [2] of 2000 nM.

For the molecule `CC(=O)Nc1ccc(S(=O)(=O)N2CCN(C(=O)Cn3c(=O)oc4ccc(Cl)cc43)C(CN3CCCC3)C2)cc1` (configuration not stated), the inhibition constant Ki in assay [1] stood at 2.5 nM; in assay [3] it was 4 nM. In assay [2], this molecule displayed an EC50 of 1300 nM. In the assay filed under Rattus norvegicus, the Ratio came out at 3.3. In addition, the antagonist equilibrium constant (Kb) in assay [4] was 13.1 nM.

For `CN(CC(=O)N1CCN(S(=O)(=O)c2ccc(Cl)cc2)CC1CN1CCCC1)c1ccc(Cl)c(Cl)c1` (configuration not stated), in assay [1], the Ki was determined as 100 nM. Also, in assay [2], the EC50 came to 790 nM.

With `O=C(Cn1c(C(F)(F)F)nc2ccccc21)N1CCN(c2ccccc2)CC1CN1CCCC1` (configuration not stated), the Ki in assay [1] is 79 nM.

As for `CN(CC(=O)N1CCN(C(=O)Nc2ccccc2)CC1CN1CCCC1)c1ccc(Cl)c(Cl)c1` (configuration not stated), in assay [1], the Ki was 790 nM. In addition, the half-maximal effective concentration (EC50) in assay [2] worked out at 4000 nM.

In the case of `COc1cccc(N2CCN(C(=O)CN(C)c3ccc(Cl)c(Cl)c3)C(CN3CCCC3)C2)c1` (configuration not stated), the Ki in assay [1] came out at 50 nM. A half-maximal effect in assay [2] (EC50) was put at 3.2 nM.

In the case of `COc1ccc(Br)cc1S(=O)(=O)N1CCN(C(=O)Cn2c(=O)oc3ccc(Cl)cc32)C(CN2CCCC2)C1` (configuration not stated), the Ki in assay [1] was found to be 130 nM. This molecule also had a concentration giving a half-maximal response (EC50) in assay [2] of 790 nM.

For `CN(CC(=O)N1CCN(c2ccc(F)c(F)c2)CC1CN1CCCC1)c1ccc(Cl)c(Cl)c1` (configuration not stated), the Ki in assay [1] turned out to be 100 nM. This molecule also had an EC50 in assay [2] of 6.3 nM.

On to `COc1cccc(S(=O)(=O)N2CCN(C(=O)Cn3c(=O)oc4ccc(Cl)cc43)C(CN3CCCC3)C2)c1` (configuration not stated), for which, in assay [1], the inhibition constant (Ki) came out at 25 nM. The molecule further came in with an EC50 in assay [2] of 320 nM.

Regarding `O=C(Cn1c(=O)oc2ccccc21)N1CCN(S(=O)(=O)c2ccccc2)CC1CN1CCCC1` (configuration not stated), the Ki in assay [1] came to 500 nM. For the same molecule, the response in assay [2] was half-maximal at 1000 nM (EC50).

Broadly, the Ki is the equilibrium dissociation constant of an inhibitor or competing ligand from its target. In general, EC50 refers to the concentration at which the effect is half-maximal. The low end stands for a more potent agent, the high end for a less potent agent. In general, Kb refers to the affinity of an antagonist, worked out from how it opposes an agonist.
